Source: PubChem BioAssay (Broad Institute)
In the library only some 2.2% were active in any assay of this set; here they are far more common.
E-selectin induc = induces E-selectin expression in human endothelial cells; HUVEC E-selectin immunofluorescence imaging; normalized: neutral wells 0, TNF-alpha wells 100; activation, % at 7.58 µM; 0.37% of 260,000 active; AID 686992;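 active = mean E-selectin-positive cell signal at least 10% of the positive control, reached in at least 60% of replicates, without over 20% cell loss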
Target sequence (P16581 whole entry, looked up): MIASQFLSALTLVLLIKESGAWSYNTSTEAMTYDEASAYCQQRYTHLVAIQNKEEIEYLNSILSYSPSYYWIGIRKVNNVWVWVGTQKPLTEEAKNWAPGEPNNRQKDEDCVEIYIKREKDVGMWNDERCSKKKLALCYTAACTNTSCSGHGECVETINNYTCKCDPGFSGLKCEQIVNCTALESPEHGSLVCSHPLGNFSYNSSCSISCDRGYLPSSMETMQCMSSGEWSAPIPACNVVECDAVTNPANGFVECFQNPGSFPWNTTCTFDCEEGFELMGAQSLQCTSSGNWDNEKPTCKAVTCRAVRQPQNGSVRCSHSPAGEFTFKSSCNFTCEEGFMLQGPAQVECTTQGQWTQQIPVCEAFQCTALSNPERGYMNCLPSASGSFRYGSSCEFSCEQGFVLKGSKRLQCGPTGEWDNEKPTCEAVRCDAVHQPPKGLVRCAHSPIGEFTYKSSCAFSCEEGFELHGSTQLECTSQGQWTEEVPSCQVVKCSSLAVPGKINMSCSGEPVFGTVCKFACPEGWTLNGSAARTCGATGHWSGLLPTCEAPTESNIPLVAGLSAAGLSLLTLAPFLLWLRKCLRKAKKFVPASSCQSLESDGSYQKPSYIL
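Test system: HUVEC; input: 3,000 HUVEC/well; measured by: immunofluorescence imaging; read-out: % PE-positive cells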
Statin myotox sup = suppression of simvastatin myotoxicity. rescue of ATP level, % at 7.49 µM. C2C12 myotubes + simvastatin, ATP luminescence, 48 h; scaled: DMSO 0, geranylgeraniol control 100. 0.78% of 330,000 active;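 active = mean ATP rescue above about 67%, or every replicate alone reaching that limit, limit read from the data, passing the limit was not always enough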;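 also: myotubes were challenged with 10 µM simvastatin during compound exposure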
DENV2 CPE rescue = protects cells from dengue virus 2 cytopathic effect; CPE inhibition, % at 9.99 µM; AID 651640; 1.7% of 350,000 active; DENV2-infected cells, cytopathic effect rescue, plate reader; in the data active = CPE inhibition above about 20%, passing the limit was not always enough; tested in BHK-21 cells
Numbers stand for hits; – = inactive; ? = inconclusive; · = not tested or not shown.

SMILES	E-selectin induc	Statin myotox sup	DENV2 CPE rescue
C[C@@H]1CN([C@@H](C)CO)C(=O)c2cccc(NS(=O)(=O)c3cn(C)cn3)c2O[C@@H]1CN(C)Cc1ccc(C(F)(F)F)cc1	–	–	22
COc1ccc(C(C)(O)c2nc(-c3ccccc3C)cs2)cc1 (configuration not stated)	–	–	–
Cc1c(NC(=O)CSc2ccccn2)c(=O)n(-c2ccccc2)n1C	·	111	·
C[C@@H]1CCCCO[C@@H](CN(C)S(=O)(=O)c2ccc(Cl)cc2)[C@H](C)CN([C@@H](C)CO)C(=O)c2cc(NS(=O)(=O)c3cccs3)ccc2O1	–	·	–
CNC[C@@H]1Oc2ccc(NS(=O)(=O)c3ccc(F)cc3)cc2CC(=O)N([C@@H](C)CO)C[C@H]1C	–	–	?
CCCCSc1nc(C)cc(SCC(=O)N/N=C/c2cccc(OC)c2O)n1	·	126.3	·
COc1cccc(-c2c(-c3cc(OC)cc(OC)c3)n(C)c3ccc(Br)cc23)c1	–	–	–
COc1cccc(/C=N/NC(=O)C(=O)N/N=C/c2cccc(OC)c2OC)c1OC	·	·	85
O=C(Nc1cc(C(F)(F)F)cc(C(F)(F)F)c1)Nc1cnn(-c2ccc([N+](=O)[O-])cc2)c1C(F)(F)F	74	–	–
C[C@@H]1CCCCO[C@H](CN(C)S(C)(=O)=O)[C@@H](C)CN([C@@H](C)CO)C(=O)c2cc(NS(=O)(=O)c3ccc(F)cc3)ccc2O1	–	102.1	–
C[C@H]1CN([C@@H](C)CO)C(=O)c2cc(NC(=O)Nc3ccc(F)cc3)ccc2O[C@@H]1CN(C)Cc1ccc(Oc2ccccc2)cc1	?	·	–
CO[C@H]1CN(C)C(=O)c2ccc(NS(=O)(=O)c3ccccc3)cc2OC[C@@H](C)N(Cc2ccccn2)C[C@H]1C	–	–	–
Cc1ccc(S(=O)(=O)N2CCOCC2)cc1C(=O)NC1CCCC1	31.2	–	–
CO[C@H]1CN(C)C(=O)c2cc(NC(C)=O)ccc2OC[C@@H](C)N(C(=O)CN2CCOCC2)C[C@H]1C	–	–	–
CNC(=O)Cn1ncc2c(C)n(Cc3ccc(C)cc3)c(C)c2c1=O	·	120	·
C[C@H](CO)N1C[C@H](C)[C@@H](CN(C)CC2CCCC2)Oc2ncc(C#Cc3ccncc3)cc2C1=O	–	103	–
CC(=O)N(C)C[C@@H]1Oc2ncc(-c3ccc(C(=O)N(C)C)cc3)cc2C(=O)N([C@H](C)CO)C[C@@H]1C	–	–	–
COc1ccc(C#Cc2ccc3c(c2)[C@H]2[C@H](CCN2C(=O)c2ccccc2F)[C@H](CO)N3)cc1	–	–	–
O=C(C[C@@H]1CC[C@H]2[C@@H](COC[C@H](O)CN2CC2CCOCC2)O1)N1CCOCC1	–	–	–
COc1ccc(CN(C)C[C@H]2OCCCC[C@H](C)Oc3ccc(NS(=O)(=O)c4ccc(F)cc4)cc3C(=O)N([C@H](C)CO)C[C@@H]2C)cc1	·	·	–
COc1ccc(NC(=O)Nc2ccc3c(c2)CC(=O)N([C@@H](C)CO)C[C@H](C)[C@@H](CN(C)Cc2ccccc2)O3)cc1	–	–	–
Cc1cccc(C(O)c2ncc(-c3ccccc3Cl)[nH]2)c1C (configuration not stated)	–	–	–
C[C@@H]1CN([C@@H](C)CO)C(=O)c2cc(NS(=O)(=O)c3ccc(Cl)cc3)ccc2O[C@@H](C)CCCCO[C@@H]1CN(C)C(=O)Nc1ccc(C(F)(F)F)cc1	–	·	–
COC(=O)/C=C/c1ccc(-n2cncn2)cc1	·	–	–
C=CCCCCCCCCc1nc(SCC(=O)O)n[nH]1	·	–	–
SMILES	E-selectin induc	Statin myotox sup	DENV2 CPE rescue
Cc1c(Cl)cccc1Nc1nc(N)nc(CN2CCCCCC2)n1	·	90	·
O=C(N[C@H]1CC[C@H](CCNS(=O)(=O)c2ccccc2)O[C@@H]1CO)c1cnccn1	–	–	–
CN(C)C(=O)C[C@H]1CC[C@@H]2[C@H](COc3ccc(NC(=O)c4cnccn4)cc3C(=O)N2C)O1	–	–	–
O=C1NN=C(c2ccc(Cl)cc2)CC1c1cccc(Cl)c1 (configuration not stated)	·	137	·
O=S(=O)(N[C@H]1CC[C@@H](CCn2cc(-c3cccc(F)c3)nn2)O[C@H]1CO)c1ccc(Cl)cc1	–	–	–
CC(=O)CC(=O)O[C@@H]1C=C[C@H](NC(=O)OC(C)(C)C)C1	–	·	29.4
C[C@@H]1CN([C@@H](C)CO)C(=O)c2cc(NC(=O)Nc3ccc(F)cc3)ccc2O[C@@H](C)CCCCO[C@@H]1CN(C)CC1CCCCC1	–	·	–
COc1ccc(NC(=O)CSCC(=O)Nc2ccc(C)c(S(=O)(=O)N3CCCCCC3)c2)cc1	–	–	?
O=S(=O)(c1ccccc1)c1nc(-c2ccco2)oc1N1CCCCCC1	·	105.1	·
O=S(=O)(N[C@H]1CC[C@H](CCn2cc(-c3cccc(F)c3)nn2)O[C@@H]1CO)c1ccc(Cl)cc1	–	–	–
C[C@@H]1CN([C@H](C)CO)C(=O)c2cccc(NS(=O)(=O)c3ccccc3)c2O[C@H]1CN(C)CC1CCCCC1	–	–	–
O=C(C[C@H]1C[C@H]2c3cc(NC(=O)Nc4ccccc4F)ccc3O[C@H]2[C@@H](CO)O1)NC1CCCC1	–	–	–
C[C@H]1CN([C@@H](C)CO)S(=O)(=O)c2ccc(-c3ccc(F)cc3)cc2O[C@H]1CN(C)C(=O)Nc1ccc(F)cc1	–	–	·
C[C@H](CO)N1C[C@H](C)[C@H](CN(C)C(=O)Nc2ccc(F)cc2)Oc2ccc(NS(=O)(=O)c3cn(C)cn3)cc2C1=O	–	–	·
COc1ccc(S(=O)(=O)Nc2ccc3c(c2)C(=O)N([C@@H](C)CO)C[C@H](C)[C@@H](CN(C)C)OCCCC[C@H](C)O3)cc1	–	·	–
C[C@H](CO)N1C[C@H](C)[C@H](CN(C)CC2CC2)Oc2cc(Br)ccc2S1(=O)=O	–	–	–
CCC(=O)N(C)C[C@H]1Oc2cc(C3=CCCC3)ccc2S(=O)(=O)N([C@@H](C)CO)C[C@@H]1C	70.5	–	–
C[C@H]1CN([C@@H](C)CO)C(=O)c2cccc(NS(C)(=O)=O)c2O[C@@H]1CN(C)Cc1ccncc1	204	–	–
C[C@@H]1CN([C@H](C)CO)C(=O)c2cc(C3=CCCCC3)cnc2O[C@H]1CN(C)C(=O)Cc1ccncc1	–	–	–
C[C@@H]1CN([C@H](C)CO)C(=O)Cc2cc(NC(=O)CCCCCC(=O)Nc3ccccc3N)ccc2O[C@@H]1CN(C)CC1CC1	–	–	–
Cc1cccc2cc(COC(=O)c3ccccc3)c(=O)[nH]c12	·	–	·
O=C(CSc1nc2c(sc3ccccc32)c(=O)n1Cc1ccco1)NCC1CCCO1 (configuration not stated)	·	95	·
CO[C@H](CN(C)S(=O)(=O)c1cccc(Cl)c1)[C@@H](C)CN(C(=O)Nc1ccccc1F)[C@@H](C)CO	–	–	–
C[C@H](CO)N1C[C@H](C)[C@H](CN(C)Cc2ccccc2)Oc2c(NS(=O)(=O)c3ccccc3)cccc2C1=O	–	–	–
